# Reference: ChEMBL document CHEMBL1122668, “Synthesis, conformational analysis, and antiarrhythmic properties of 7-benzyl-3-thia-7-azabicyclo[3.3.1]nonan-9-one, 7-benzyl-3-thia-7-azabicyclo[3.3.1]nonane hydroperchlorate, and 7-benzyl-9-phenyl-3-thia-7-azabicyclo[3.3.1]nonan-9-ol hydroperchlorate and derivatives: single-crystal X-ray …” (1984)
# Activity calls are given as the source filed them. No cut-off for these calls is given here.
# Assays:
# Canis familiaris [1] = species on record: Canis familiaris; assay: Effect of compound on rate of induced ventricular tachycardia (VT) in dog; format: functional, Canis lupus familiaris, Cardiac ventricle
# Summary of the method: (§1)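 Dogs with 24-h myocardial infarction under iv sodium pentobarbital (30 mg/kg), six per agent. Drug given as an iv bolus in 50% ethanol at 3 and 6 mg/kg; the reference agent was given iv at 2, 4 and 6 mg/kg. Sustained VT was induced by three paced ventricular beats at 240–390/min, with pacing retried up to 420/min after dosing. Read-outs were VT rate, abolition count and continuous mean arterial pressure.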
# Canis familiaris [2] = species on record: Canis familiaris; assay: Compound was tested for mean blood pressure on induced Ventricular Tachycardia (VT); format: functional, Canis lupus familiaris; summary of the method: as §1
# Canis familiaris [3] = species on record: Canis familiaris; assay: Effect of compound on myocardial conduction normal (A-V, I-V); No change.; format: functional, organism-based; conditions: Canis lupus familiaris; Myocardium
# Canis familiaris [4] = species on record: Canis familiaris; assay: Effect of compound on myocardial conduction abnormal; ++ = moderate decrease; format: functional, organism-based; conditions: Canis lupus familiaris; Myocardium
# Canis familiaris [5] = species on record: Canis familiaris; assay: Compound was evaluated for abolition of ventricular tachycardia (Number/total); + = slight degree; format: functional, organism-based; conditions: Canis lupus familiaris; Cardiac ventricle
# Canis familiaris [6] = species on record: Canis familiaris; assay: Effect of compound on myocardial conduction abnormal; No change.; format: functional, organism-based; conditions: Canis lupus familiaris; Myocardium
# Canis familiaris [7] = species on record: Canis familiaris; assay: Increase in mean blood pressure on Ventricular Tachycardia (VT); (SL-Slight); format: functional, Canis lupus familiaris
# Summary of the method: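 Pentobarbital-anesthetized dogs with infarction, given the drug intravenously. Mean arterial blood pressure was monitored continuously during ventricular tachycardia induced by three paced ventricular beats.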
# Canis familiaris [8] = species on record: Canis familiaris; assay: Effect of compound on myocardial conduction normal (A-V, I-V); […]; format: functional, organism-based; conditions: Canis lupus familiaris; Myocardium
# Summary of the method: (§2)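 Pentobarbital-anesthetized dogs (30 mg/kg iv) with 24-h myocardial infarction, heart exposed by left thoracotomy. Recordings: lead II ECG, His bundle electrogram, and endocardial and epicardial electrodes over the infarct (abnormal tissue) plus a noninfarcted posterior epicardial reference (normal tissue). Atrial pacing from 180/min up to second-degree A-V block, before and after iv drug. Read-outs: intra-atrial, A-V nodal, His-Purkinje and ventricular conduction.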
# Canis familiaris [9] = species on record: Canis familiaris; assay: Compound was evaluated for abolition of ventricular tachycardia (Number/total);+ = slight degree; format: functional, organism-based; conditions: Canis lupus familiaris; Cardiac ventricle
# Summary of the method: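 Dogs with 24-h myocardial infarction, anesthetized with 30 mg/kg iv sodium pentobarbital and given a left thoracotomy. Sustained ventricular tachycardia induced by three paced ventricular beats at 240–390/min. Compound given iv as a bolus in 50% ethanol. Pacing induction attempts repeated after dosing, up to 420/min. Abolition scored as number of dogs/total, with mean arterial pressure monitored.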
# Canis familiaris [10] = species on record: Canis familiaris; assay: Effect of compound on myocardial conduction abnormal; +++ = marked decrease; format: functional, organism-based; conditions: Canis lupus familiaris; Myocardium; summary of the method: as §2
# [11] = Compound was evaluated for abolition of ventricular tachycardia (Number/total); 0/6.; format: functional, tissue-based; conditions: Cardiac ventricle
structure (smiles),measurement,setting,value
[O-][Cl+3]([O-])([O-])O.c1ccc(CN2CC3CSCC(C3)C2)cc1,Rate,Canis familiaris [1],250
same,Mean blood pressure,Canis familiaris [2],112 mmHg
O=C1C2CSCC1CN(Cc1ccccc1)C2 [listing 1 of 2 here],Change in myocardial conduction,Canis familiaris [3],inactive
same,Effect,Canis familiaris [4],moderate decrease
same,Abolition,Canis familiaris [5],slight degree
same,Change in myocardial conduction,Canis familiaris [6],inactive
O=C1C2CSCC1CN(Cc1ccccc1)C2 [listing 2 of 2 here],Mean blood pressure,Canis familiaris [7],< 10%
O=C1C2CSCC1CN(Cc1ccccc1)C2.[O-][Cl+3]([O-])([O-])O,Mean blood pressure,Canis familiaris [7],15%
OC1(c2ccccc2)C2CSCC1CN(Cc1ccccc1)C2.[O-][Cl+3]([O-])([O-])O (stereo not given),Effect,Canis familiaris [8],marked decrease
same,Mean blood pressure,Canis familiaris [7],< 10%
same,Abolition,Canis familiaris [9],slight degree
same,Effect,Canis familiaris [10],marked decrease
CCN(CC)CC(=O)Nc1c(C)cccc1C [LIDOCAINE],Rate,Canis familiaris [1],315
same,Mean blood pressure,Canis familiaris [2],95 mmHg
same,Ratio,[11],inactive
